Where two headings read alike, the source gives them in different places. Values belong to the molecule of their own block, whether it stands above or below them.
Key:
hERG [1] = details: read-out: IC50 hERG; QPatch II platform; ref Okada et al., 2021; cited from earlier work
[2] = ref Carlsson et al., 2020; cited from earlier work
[3] = HCQ monotherapy, meta-analysis of 28 clinical studies; ref Oscanoa et al., 2020; cited from earlier work
Kir2.1 [4] = details: read-out: IC50 Kir2.1; QPatch II platform; ref Okada et al., 2021; cited from earlier work
[5] = system: human adult cardiomyocytes; details: potassium in buffer decreased from 4 mM to 2.5 mM; ref Jordaan et al., 2021; cited from earlier work
human recombinant CaV1.2 = details: 30 μM, manual patch-clamp; ref Crumb et al., 2016; cited from earlier work
Kir2.1 [6] = molecular target: T1, Kir2.1 (Homo sapiens, UniProt P63252); details: read-out: IC50 Kir2.1; manual patch-clamp; ref Crumb et al., 2016; cited from earlier work
T1 sequence (P63252 1-427): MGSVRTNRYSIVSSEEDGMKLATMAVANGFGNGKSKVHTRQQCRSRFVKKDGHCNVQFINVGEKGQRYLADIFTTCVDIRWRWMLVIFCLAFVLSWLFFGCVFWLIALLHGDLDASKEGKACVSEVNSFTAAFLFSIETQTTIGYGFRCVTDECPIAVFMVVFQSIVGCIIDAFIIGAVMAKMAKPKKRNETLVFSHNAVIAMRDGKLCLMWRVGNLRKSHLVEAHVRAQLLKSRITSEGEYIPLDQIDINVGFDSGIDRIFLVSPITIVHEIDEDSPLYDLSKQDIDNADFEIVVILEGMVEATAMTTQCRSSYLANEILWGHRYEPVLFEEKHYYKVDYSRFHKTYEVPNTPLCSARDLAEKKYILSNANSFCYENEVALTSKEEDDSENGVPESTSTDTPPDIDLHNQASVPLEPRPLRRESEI

Kir2.1 [7] = details: read-out: IC50 Kir2.1 outward component; ref Rodriguez-Menchaca et al., 2008; cited from earlier work
human recombinant KV7.1 = details: 30 μM, manual patch-clamp; ref Crumb et al., 2016; cited from earlier work
human recombinant KV4.3 = details: 30 μM, manual patch-clamp; ref Crumb et al., 2016; cited from earlier work
human recombinant NaV1.5 = details: 30 μM, manual patch-clamp; ref Crumb et al., 2016; cited from earlier work
rabbit Purkinje fibers = test: current clamp action potential recording on excised rabbit Purkinje fibers; details: for effect on membrane and AP parameters: 0.3 μM, any beating rate
How it was run: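 Purkinje fibers came from male New Zealand rabbits (1.7–2.1 kg). They were superfused at 10 mL/min and 36 ± 1 °C with bicarbonate buffer at pH 7.4. APs were recorded with 3 M KCl microelectrodes under pacing at 3, 1 and 0.25 Hz. Test compound (0.3, 3, 10, 30 μM) was applied for 30 min each, ascending, followed by 30 min washout; n = 6. Analysis used ANOVA with Dunnett versus baseline.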

[8] = in vitro; ref McLachlan et al., 1993; cited from earlier work
Plasmodium falciparum = details: isolates grown in human erythrocytes; ref Warhurst et al., 2003; cited from earlier work
[9] = system: human immune-deficiency virus serotype 1; details: human T-cell lines and macrophage hybridoma; ref Chiang et al., 1996; cited from earlier work
NaV1.5 = NaV1.5 (Homo sapiens, UniProt Q14524); test: automated patch-clamp; format: cell-based; details: for decrease of NaV1.5 current: up to the highest tested concentration of 90 μM, attributable to current rundown
Sequence of NaV1.5 (Q14524 whole entry): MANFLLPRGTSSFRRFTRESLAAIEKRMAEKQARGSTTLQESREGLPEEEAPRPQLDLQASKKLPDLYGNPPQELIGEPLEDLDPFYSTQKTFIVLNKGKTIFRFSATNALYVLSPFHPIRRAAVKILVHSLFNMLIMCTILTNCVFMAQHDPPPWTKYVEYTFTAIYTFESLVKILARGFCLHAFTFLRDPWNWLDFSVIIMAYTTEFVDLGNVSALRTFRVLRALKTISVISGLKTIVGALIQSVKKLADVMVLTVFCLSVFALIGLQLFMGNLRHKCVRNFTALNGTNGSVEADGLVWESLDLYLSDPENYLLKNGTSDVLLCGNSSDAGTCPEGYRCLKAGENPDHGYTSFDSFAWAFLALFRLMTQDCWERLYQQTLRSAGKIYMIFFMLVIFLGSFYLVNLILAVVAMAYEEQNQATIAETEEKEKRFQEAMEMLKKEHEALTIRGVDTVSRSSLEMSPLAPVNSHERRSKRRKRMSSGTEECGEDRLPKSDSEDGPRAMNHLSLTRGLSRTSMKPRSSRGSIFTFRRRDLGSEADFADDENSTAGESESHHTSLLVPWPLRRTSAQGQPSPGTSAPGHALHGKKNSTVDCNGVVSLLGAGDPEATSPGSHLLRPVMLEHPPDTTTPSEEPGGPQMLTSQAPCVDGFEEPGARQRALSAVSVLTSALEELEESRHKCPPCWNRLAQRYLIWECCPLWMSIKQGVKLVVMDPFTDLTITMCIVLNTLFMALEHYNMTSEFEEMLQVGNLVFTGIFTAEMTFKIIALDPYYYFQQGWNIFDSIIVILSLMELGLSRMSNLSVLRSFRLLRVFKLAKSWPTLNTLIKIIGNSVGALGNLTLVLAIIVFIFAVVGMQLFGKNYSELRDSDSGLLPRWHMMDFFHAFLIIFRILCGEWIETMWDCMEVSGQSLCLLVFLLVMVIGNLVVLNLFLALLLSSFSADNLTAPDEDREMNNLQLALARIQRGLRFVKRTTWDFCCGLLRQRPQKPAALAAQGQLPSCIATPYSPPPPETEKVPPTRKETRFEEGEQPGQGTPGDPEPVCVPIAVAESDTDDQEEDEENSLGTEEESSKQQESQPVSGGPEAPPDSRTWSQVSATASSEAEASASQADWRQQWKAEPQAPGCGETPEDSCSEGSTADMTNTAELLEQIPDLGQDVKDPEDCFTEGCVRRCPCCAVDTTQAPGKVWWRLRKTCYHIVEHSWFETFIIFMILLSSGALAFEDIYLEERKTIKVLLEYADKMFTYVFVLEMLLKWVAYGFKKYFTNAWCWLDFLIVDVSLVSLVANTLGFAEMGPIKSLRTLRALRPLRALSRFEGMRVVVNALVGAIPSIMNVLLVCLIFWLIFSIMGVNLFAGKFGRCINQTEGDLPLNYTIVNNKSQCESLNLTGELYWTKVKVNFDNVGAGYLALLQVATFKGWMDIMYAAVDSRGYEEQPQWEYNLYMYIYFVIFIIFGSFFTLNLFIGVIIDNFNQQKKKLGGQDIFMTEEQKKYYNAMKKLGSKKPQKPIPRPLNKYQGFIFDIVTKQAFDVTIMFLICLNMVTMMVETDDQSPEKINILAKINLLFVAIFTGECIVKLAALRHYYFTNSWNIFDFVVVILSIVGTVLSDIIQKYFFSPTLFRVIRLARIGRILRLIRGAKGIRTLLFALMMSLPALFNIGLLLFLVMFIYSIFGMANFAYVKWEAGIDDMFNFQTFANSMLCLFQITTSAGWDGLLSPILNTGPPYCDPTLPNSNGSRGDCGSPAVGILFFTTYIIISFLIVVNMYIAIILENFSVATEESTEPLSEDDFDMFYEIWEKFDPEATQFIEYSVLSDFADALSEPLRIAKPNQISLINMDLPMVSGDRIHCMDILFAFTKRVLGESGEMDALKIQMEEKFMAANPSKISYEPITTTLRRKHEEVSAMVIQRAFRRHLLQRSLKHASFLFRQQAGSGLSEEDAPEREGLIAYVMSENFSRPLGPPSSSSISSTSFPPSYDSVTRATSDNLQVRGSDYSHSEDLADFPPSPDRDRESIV

Kir2.1 [10] = molecular target: T1, Kir2.1; test: automated patch-clamp; format: cell-based; details: levorotatory enantiomer the most potent
[11] = ref Wainer et al., 1994; cited from earlier work
hERG [12] = molecular target: hERG (Homo sapiens, UniProt Q12809); test: automated patch-clamp; format: cell-based; details: ratio of IC50 values
Sequence of hERG (Homo sapiens, UniProt Q12809) (Q12809 whole entry): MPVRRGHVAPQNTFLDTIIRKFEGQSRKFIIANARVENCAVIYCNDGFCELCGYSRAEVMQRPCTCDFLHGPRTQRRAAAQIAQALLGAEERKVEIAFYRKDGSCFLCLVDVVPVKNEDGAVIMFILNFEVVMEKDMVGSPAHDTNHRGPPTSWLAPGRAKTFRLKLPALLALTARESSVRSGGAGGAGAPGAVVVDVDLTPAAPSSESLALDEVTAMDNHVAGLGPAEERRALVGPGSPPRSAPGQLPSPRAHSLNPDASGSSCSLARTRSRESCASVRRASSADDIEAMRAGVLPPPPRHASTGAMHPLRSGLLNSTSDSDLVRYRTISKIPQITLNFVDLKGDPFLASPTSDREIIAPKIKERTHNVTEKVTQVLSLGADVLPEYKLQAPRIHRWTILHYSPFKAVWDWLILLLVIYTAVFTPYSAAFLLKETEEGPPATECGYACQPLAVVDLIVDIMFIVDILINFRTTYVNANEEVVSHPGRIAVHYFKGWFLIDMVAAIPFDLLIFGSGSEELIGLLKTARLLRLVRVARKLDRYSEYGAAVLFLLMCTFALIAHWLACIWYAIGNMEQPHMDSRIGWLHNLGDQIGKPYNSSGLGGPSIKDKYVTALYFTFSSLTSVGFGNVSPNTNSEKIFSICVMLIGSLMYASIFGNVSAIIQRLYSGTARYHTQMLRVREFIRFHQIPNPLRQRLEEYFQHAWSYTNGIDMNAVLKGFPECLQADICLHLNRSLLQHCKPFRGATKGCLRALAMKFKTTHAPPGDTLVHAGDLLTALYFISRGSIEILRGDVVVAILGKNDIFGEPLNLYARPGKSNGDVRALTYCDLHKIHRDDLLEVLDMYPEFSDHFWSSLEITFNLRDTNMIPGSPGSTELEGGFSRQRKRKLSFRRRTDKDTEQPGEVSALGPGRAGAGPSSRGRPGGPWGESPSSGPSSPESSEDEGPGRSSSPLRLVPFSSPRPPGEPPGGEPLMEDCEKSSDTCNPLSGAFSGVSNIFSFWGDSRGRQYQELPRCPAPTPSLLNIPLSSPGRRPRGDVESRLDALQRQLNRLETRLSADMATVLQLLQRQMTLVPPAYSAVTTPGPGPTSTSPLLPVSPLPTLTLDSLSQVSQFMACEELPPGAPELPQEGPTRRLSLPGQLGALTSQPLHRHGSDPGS

CaV1.2/β2/α2δ1 = CaV1.2/β2/α2δ1 (Homo sapiens, UniProt Q13936); test: automated patch-clamp; format: cell-based; details: CdCl2 0.2 mM, end of recording
KV4.3/KChIP2.2 = molecular target: T2, KV4.3/KChIP2.2 (Homo sapiens, UniProt Q9UK17); test: automated patch-clamp; format: cell-based
T2 sequence (Q9UK17 1-655): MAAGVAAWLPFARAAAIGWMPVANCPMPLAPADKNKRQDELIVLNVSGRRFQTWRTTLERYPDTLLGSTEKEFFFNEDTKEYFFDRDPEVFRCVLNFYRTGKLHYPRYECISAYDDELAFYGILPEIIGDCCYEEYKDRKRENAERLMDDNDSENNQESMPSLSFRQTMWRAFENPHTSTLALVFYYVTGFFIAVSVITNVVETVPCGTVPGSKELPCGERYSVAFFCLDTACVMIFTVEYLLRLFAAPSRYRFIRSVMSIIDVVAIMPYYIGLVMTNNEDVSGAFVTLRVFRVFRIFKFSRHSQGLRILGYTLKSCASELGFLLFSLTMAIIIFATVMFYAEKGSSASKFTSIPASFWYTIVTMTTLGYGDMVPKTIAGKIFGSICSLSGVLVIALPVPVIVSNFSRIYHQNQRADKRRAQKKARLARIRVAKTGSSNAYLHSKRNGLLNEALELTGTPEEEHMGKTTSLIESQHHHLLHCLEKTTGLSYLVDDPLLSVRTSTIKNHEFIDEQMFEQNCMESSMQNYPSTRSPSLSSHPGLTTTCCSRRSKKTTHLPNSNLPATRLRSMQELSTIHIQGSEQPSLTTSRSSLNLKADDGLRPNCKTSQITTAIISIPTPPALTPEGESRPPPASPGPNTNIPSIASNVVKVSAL
T2 sequence (Q9NS61 1-252 isoform Q9NS61-2 partner): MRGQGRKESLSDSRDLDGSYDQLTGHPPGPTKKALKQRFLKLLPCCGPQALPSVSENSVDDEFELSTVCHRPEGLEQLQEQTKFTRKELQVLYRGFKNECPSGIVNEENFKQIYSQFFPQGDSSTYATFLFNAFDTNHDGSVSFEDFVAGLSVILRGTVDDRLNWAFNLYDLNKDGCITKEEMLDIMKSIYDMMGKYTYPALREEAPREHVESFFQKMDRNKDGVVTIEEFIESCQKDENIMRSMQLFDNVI
How it was run: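 CHO cells constitutively expressing human KV4.3/KChIP2.2 were whole-cell recorded at room temperature. Cells were held at −80 mV and stepped to +20 mV with 500 ms pulses. Test compound was applied at six cumulative ascending concentrations up to 90 μM in 0.3% or 1% DMSO with 1% Pluronic F-68. Leak was removed with 30 μM SKF-96365. Integral charge was normalized to pre-drug, and IC50 was fitted sigmoidally (0–100% constrained) with 95% CI.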

KV7.1/minK = KV7.1/minK (Homo sapiens, UniProt P51787); test: automated patch-clamp; format: cell-based
Sequence of KV7.1/minK (P51787 whole entry): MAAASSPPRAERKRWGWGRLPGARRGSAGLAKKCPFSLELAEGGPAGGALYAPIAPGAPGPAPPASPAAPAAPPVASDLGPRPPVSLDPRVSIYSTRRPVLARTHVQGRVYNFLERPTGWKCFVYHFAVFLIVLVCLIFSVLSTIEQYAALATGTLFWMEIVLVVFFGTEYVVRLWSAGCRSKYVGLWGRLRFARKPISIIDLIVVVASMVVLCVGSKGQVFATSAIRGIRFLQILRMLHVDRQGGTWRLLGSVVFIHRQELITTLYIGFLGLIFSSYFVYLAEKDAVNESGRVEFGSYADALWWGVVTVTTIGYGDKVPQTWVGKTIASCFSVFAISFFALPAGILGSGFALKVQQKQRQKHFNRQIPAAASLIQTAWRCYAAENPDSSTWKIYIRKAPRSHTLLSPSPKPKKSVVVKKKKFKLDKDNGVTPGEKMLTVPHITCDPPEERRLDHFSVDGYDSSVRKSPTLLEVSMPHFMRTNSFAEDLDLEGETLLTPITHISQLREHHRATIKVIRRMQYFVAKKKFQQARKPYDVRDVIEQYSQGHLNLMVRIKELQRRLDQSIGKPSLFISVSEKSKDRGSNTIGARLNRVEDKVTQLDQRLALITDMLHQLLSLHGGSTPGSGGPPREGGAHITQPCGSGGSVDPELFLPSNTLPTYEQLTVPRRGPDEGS

SMILES: CCN(CCO)CCCC(C)Nc1ccnc2cc(Cl)ccc12 (stereo not drawn) [HCQ, Hydroxychloroquine]
IC50 (hERG [1]): 17 µM
plasma concentrations relative to blood [2]: two-fold lower
occurrence of QT-prolongations [3]: below 2%
IC50 (Kir2.1 [4]): 30 µM
proarrhythmic risk at reduced potassium [5]: proarrhythmic risk rose significantly

SMILES: CCN(CC)CCCC(C)Nc1ccnc2cc(Cl)ccc12 (stereo not drawn) [CQ, chloroquine]
inhibition of CaV1.2 (human recombinant CaV1.2): less than 20%
IC50 (Kir2.1 [6]): 11 µM
IC50 (Kir2.1 [7]): 9 µM
inhibition of KV7.1 (human recombinant KV7.1): less than 20%
inhibition of KV4.3 (human recombinant KV4.3): less than 20%
inhibition of NaV1.5 (human recombinant NaV1.5): less than 20%

SMILES: CCN(CCO)CCCC(C)Nc1ccnc2cc(Cl)ccc12 (stereo not drawn) [R(-)HCQ]
effect on membrane and AP parameters (rabbit Purkinje fibers): neither R(-)HCQ nor S(+)HCQ had a significant effect
autogenic activity (rabbit Purkinje fibers; 10 μM and 30 μM): inducing autogenic activity
decrease of median resting membrane potential (rabbit Purkinje fibers; 30 μM, 60 bpm (1 Hz)): 20%
increase of AP duration at near complete repolarization (APD90) (rabbit Purkinje fibers; 30 μM, 180 bpm, n = 2 readings): 25%
early after depolarizations (EADs) (rabbit Purkinje fibers; any concentration and pacing rate): no torsadogenic early after depolarizations (EADs) events were observed
free fraction (plasma protein binding) [8]: 63%
inhibition of Plasmodium falciparum proliferation, comparison of enantiomers (Plasmodium falciparum): identical IC50 values
inhibition of HIV-1 replication, comparison of enantiomers [9]: equipotent
block-potency ratio of the enantiomers against Kir2.1 (Kir2.1 [10]): two-fold
accumulation in ocular tissue [11]: preferential accumulation
decrease of NaV1.5 current (NaV1.5): below 10%
greater potency of R(-)HCQ over S(+)HCQ on hERG (hERG [12]): 3.7 fold

SMILES: [Cl][Cd][Cl] [CdCl2]
effect on CaV1.2 currents (CaV1.2/β2/α2δ1): inhibited all the currents

Continued, in another order:

abnormal AP exhibiting EADs (rabbit Purkinje fibers; 10 μM, 15 bpm): one of the six fibers
abnormal AP exhibiting EADs (rabbit Purkinje fibers; 30 μM, 15 bpm, fibers that could follow pacing): one of the four fibers
autogenic activity escaping electrical pacing (rabbit Purkinje fibers; 30 μM, all rates): two out of six fibers
SMILES: CCN(CCO)CCC[C@H](C)Nc1ccnc2cc(Cl)ccc12 [S(+)HCQ]
effect on membrane and AP parameters (rabbit Purkinje fibers): neither R(-)HCQ nor S(+)HCQ had a significant effect
increase of median APD90 (rabbit Purkinje fibers; 10 μM, 15 bpm): 56%
median APD90 duration in presence of drug (rabbit Purkinje fibers; 10 μM, 15 bpm): 827 ms
increase of median APD90 (rabbit Purkinje fibers; 10 μM, 60 bpm): 34%
median APD90 duration in presence of drug (rabbit Purkinje fibers; 10 μM, 60 bpm): 481 ms
increase of median APD90 (rabbit Purkinje fibers; 10 μM, 180 bpm): 12%
median APD90 duration in presence of drug (rabbit Purkinje fibers; 10 μM, 180 bpm): 246 ms
decrease of median resting membrane potential (rabbit Purkinje fibers; 30 μM, 180 bpm (3 Hz)): 11%
free fraction (plasma protein binding) [8]: 36%
inhibition of Plasmodium falciparum proliferation, comparison of enantiomers (Plasmodium falciparum): identical IC50 values
inhibition of HIV-1 replication, comparison of enantiomers [9]: equipotent
decrease of NaV1.5 current (NaV1.5): below 10%

IC50 (KV4.3/KChIP2.2): 11 µM
IC50 (KV7.1/minK): 7.2 µM
SMILES: CC(C)COCC(CN(Cc1ccccc1)c1ccccc1)N1CCCC1 (stereo not drawn) [bepridil]
IC50 (NaV1.5): 2.5 µM
